Data from ChEMBL document CHEMBL1139384, “First Cdc7 kinase inhibitors: pyrrolopyridinones as potent and orally active antitumor agents. 2. Lead discovery” (J Med Chem, 2009).
Active and inactive are the calls of the source. The rule behind the calls is not given here.

Experiments:
[1] = target: Fibroblast growth factor receptor 1 (Homo sapiens, UniProt P11362); assay: Inhibition of FGFR1
[2] = target: Mast/stem cell growth factor receptor Kit (Homo sapiens, UniProt P10721); assay: Inhibition of KIT
[3] = target: Hepatocyte growth factor receptor (Homo sapiens, UniProt P08581); assay: Inhibition of MET
Chain of Hepatocyte growth factor receptor (P08581 whole entry): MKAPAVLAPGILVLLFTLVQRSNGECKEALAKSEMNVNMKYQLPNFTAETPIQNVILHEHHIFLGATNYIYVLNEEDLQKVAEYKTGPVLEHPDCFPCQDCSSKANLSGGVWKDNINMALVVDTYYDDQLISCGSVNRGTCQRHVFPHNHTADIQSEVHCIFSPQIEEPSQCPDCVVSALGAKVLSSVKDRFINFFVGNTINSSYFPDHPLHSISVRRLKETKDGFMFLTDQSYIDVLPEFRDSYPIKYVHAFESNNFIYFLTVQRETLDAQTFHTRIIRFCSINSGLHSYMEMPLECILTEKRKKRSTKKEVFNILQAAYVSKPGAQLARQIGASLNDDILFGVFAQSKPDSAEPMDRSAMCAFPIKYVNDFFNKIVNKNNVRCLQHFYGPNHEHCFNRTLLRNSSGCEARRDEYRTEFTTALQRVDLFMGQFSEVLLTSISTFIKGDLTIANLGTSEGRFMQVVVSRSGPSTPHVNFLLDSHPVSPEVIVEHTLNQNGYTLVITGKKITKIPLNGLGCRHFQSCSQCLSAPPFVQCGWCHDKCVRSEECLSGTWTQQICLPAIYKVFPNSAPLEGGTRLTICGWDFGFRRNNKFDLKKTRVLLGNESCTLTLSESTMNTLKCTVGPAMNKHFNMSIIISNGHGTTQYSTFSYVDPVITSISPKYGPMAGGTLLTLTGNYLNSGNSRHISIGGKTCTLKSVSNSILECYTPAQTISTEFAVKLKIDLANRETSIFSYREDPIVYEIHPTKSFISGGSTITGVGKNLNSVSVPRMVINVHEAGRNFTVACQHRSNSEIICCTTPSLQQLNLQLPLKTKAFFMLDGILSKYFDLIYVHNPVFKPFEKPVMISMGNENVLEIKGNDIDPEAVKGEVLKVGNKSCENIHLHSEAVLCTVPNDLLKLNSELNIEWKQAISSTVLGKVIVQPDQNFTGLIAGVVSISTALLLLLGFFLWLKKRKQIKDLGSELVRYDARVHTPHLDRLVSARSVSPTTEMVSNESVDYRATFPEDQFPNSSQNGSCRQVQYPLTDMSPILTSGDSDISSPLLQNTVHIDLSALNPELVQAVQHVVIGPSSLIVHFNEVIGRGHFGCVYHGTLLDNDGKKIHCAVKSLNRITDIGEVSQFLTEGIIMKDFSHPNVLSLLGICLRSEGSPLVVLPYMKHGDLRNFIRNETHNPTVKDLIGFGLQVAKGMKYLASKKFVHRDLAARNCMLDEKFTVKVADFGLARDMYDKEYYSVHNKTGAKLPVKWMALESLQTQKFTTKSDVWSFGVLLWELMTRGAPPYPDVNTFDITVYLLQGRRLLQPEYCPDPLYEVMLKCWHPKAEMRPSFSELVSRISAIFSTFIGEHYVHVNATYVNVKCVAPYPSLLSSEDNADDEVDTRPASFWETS

[4] = Inhibition of PDGFR
[5] = target: STE20-like serine/threonine-protein kinase (Homo sapiens, UniProt Q9H2G2); assay: Inhibition of STLK2
[6] = target: Serine/threonine-protein kinase 26 (Homo sapiens, UniProt Q9P289); assay: Inhibition of MST4
Chain of Serine/threonine-protein kinase 26 (Q9P289 whole entry): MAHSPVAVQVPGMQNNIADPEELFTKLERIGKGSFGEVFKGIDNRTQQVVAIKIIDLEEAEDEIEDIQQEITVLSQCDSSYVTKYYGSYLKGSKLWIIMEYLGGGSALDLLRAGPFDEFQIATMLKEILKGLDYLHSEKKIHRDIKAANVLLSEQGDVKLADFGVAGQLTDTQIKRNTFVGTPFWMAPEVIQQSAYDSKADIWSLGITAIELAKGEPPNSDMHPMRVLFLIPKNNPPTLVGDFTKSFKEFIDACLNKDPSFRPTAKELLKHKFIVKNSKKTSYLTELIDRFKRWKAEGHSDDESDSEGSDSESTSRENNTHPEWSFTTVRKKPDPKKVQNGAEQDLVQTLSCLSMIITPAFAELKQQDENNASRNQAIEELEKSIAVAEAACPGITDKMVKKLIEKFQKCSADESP

[7] = Metabolic stability in human hepatocytes expressing CYP3A4 assessed as drug remaining after 1 hr; type: ADME, cell-based, Hepatocyte; conditions: read-out: Stability
[8] = Tmax in nu/nu mouse at 10 mg/kg, po administered as single dose; type: ADME, organism-based; design: dose 10 mg/kg, route oral; conditions: in vivo
Outline: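 Overnight-fasted male Nu/Nu mice got a single 10 mg/kg dose in 5% dextrose, iv or po, three mice per route. Saphenous blood was drawn at 0.083 (iv) or 0.25 (po), 0.5, 1, 6 and 24 h. Plasma was assayed by LC/MS/MS and analysed noncompartmentally. Tmax is the observed peak time, Vss = CL·MRT, and F is the ratio of dose-normalized AUC∞ po/iv.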

[9] = Half life in nu/nu mouse at 10 mg/kg, po administered as single dose; type: ADME, organism-based; design: dose 10 mg/kg, route oral; conditions: in vivo
Outline: (§1)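 Single iv or oral dose in 5% dextrose to overnight-fasted animals. Nu/Nu mice: males, 3 per route, saphenous bleeds to 24 h. Han-Wistar rats: males, 3 per route, jugular bleeds to 24 h. Beagle dogs: 2 per sex, iv and po crossover 2 weeks apart, jugular bleeds to 48 h. Plasma by LC/MS/MS; noncompartmental parameters, AUC by linear trapezoid with extrapolation.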

[10] = target: T1, Cell division cycle 7-related protein kinase (Homo sapiens, UniProt O00311); assay: Inhibition of human Cdc7 assessed as inhibition of rate of phosphorylation of Mcm2 protein
Target sequence in this assay (O00311 whole entry): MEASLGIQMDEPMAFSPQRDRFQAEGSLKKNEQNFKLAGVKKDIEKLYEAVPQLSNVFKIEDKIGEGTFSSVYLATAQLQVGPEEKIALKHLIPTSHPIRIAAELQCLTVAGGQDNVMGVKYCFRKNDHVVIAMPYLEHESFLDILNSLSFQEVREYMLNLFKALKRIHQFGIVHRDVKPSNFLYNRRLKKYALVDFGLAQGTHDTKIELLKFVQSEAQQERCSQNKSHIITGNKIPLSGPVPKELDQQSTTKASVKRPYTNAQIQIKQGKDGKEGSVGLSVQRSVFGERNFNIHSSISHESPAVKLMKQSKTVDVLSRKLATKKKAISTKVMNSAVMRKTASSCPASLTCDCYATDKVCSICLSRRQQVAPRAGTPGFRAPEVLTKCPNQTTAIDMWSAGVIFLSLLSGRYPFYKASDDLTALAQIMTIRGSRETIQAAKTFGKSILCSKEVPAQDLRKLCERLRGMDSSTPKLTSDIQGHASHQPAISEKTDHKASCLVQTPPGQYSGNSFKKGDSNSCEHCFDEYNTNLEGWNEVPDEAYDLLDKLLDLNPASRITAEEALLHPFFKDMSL

A2780 = assay: Antiproliferative activity against human A2780 cells after 72 hrs by luciferase based assay; type: functional, cell-based; conditions: Homo sapiens, A2780, 72 h
[11] = Half life in Wistar rat at 10 mg/kg, iv administered as single dose; type: ADME, organism-based; design: dose 10 mg/kg, route intravenous; conditions: in vivo; outline: as §1
[12] = Cmax in Beagle dog at 5 mg/kg, iv administered as single dose; type: ADME, organism-based, Canis lupus familiaris; design: dose 5 mg/kg, route intravenous; conditions: in vivo; outline: as §1
[13] = Volume of distribution at steady state in Beagle dog at 5 mg/kg, iv administered as single dose; type: ADME, organism-based, Canis lupus familiaris; design: dose 5 mg/kg, route intravenous; conditions: in vivo, read-out: Vdss
Outline: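 Overnight-fasted Beagle dogs, 2 per sex, in a crossover design: 5 mg/kg iv and 10 mg/kg po, two weeks apart, in 5% dextrose. Jugular blood was drawn up to 48 h, and urine was collected over 0–8, 8–24 and 24–48 h. Samples were assayed by LC/MS/MS and analysed noncompartmentally.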

[14] = Half life in Beagle dog at 10 mg/kg, po administered as single dose; type: ADME, organism-based, Canis lupus familiaris; design: dose 10 mg/kg, route oral; conditions: in vivo; outline: as §1
MCF7 = assay: Antiproliferative activity against human MCF7 cells after 72 hrs by luciferase based assay; type: functional, cell-based; conditions: MCF7, 72 h
HeLa [15] = assay: Inhibition of DNA synthesis in human HeLa cells at 3 uM assessed as bromodeoxyuridine incorporation after 3 hrs; type: functional; design: scale not given: the % may be the effect or the level left
Outline: (§2)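 Logarithmically growing HeLa cells exposed to 3 µM for set times, labelled with 50 µM BrdU, fixed in 70% ethanol. DNA content by propidium iodide with RNase A, 30 min at 37 °C; BrdU by FITC anti-BrdU after 2N HCl denaturation; percent positive cells by FACS.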

HeLa [16] = assay: Inhibition of DNA synthesis in human HeLa cells at 3 uM assessed as bromodeoxyuridine incorporation after 6 hrs; type: functional; design: scale not given: the % may be the effect or the level left; outline: as §2
HeLa [17] = assay: Cell cycle arrest in human HeLa cells assessed as accumulation at G1/S phase at 3 uM by fluorescence activated cell sorting; type: functional, cell-based; outline: as §2
HeLa [18] = assay: Cell cycle arrest in human HeLa cells assessed as accumulation at S phase at 3 uM by fluorescence activated cell sorting; type: functional, cell-based; outline: as §2
[19] = target: T1, Cell division cycle 7-related protein kinase; assay: Inhibition of human Cdc7 in human A2780 cells assessed as inhibition of Ser53 phosphorylation of Mcm2 protein after 4 hrs; type: cell-based
Outline: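 A2780 cells exposed for 4 h to a range of concentrations, then lysed in 50 mmol/L Tris-HCl pH 6.8, 1% SDS, 1 mmol/L DTT and sonicated 10 s. 15 µg protein per lane ([…]) was taken for Western blot with phospho-specific antibodies to MCM2 Ser40 and Ser53.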
Target sequence in this assay (O00311 whole entry, looked up): as the sequence (O00311 whole entry) above

[20] = target: T1, Cell division cycle 7-related protein kinase; assay: Inhibition of human Cdc7 in human A2780 cells assessed as inhibition of Ser40 phosphorylation of Mcm2 protein at 3 uM up to 24 hrs; type: cell-based
Outline: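 Time course in A2780 cells held at 3 µM for up to 24 h. Extracts were made in 50 mmol/L Tris-HCl pH 6.8, 1% SDS, 1 mmol/L DTT with 10 s sonication, loaded at 15 µg per lane, and immunoblotted with antiphosphopeptide antibodies to MCM2 Ser40 and Ser53. Cleaved caspase 3 was also probed.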
Target sequence in this assay (O00311 whole entry, looked up): as the sequence (O00311 whole entry) above

Rattus norvegicus [21] = assay: Antitumor activity against DMBA-induced mammary carcinoma in CD OFA rat assessed as duration of tumor stabilization maintenance at 20 mg/kg, po administered for 10 days; type: functional
Outline: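 DMBA tumors induced in female CD OFA rats by single intragastric 20 mg DMBA in sesame oil; after about 50 days, rats with a mammary tumor of at least 1 cm given 20 mg/kg orally twice daily for 10 days in glucose solution, or vehicle; 10 per group; tumor volume by Vernier calipers.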

Mus musculus = assay: Inhibition of human Cdc7 in human A2780 cells xenografted in CDI nu/nu mouse assessed as inhibition of Ser40 phosphorylation of Mcm2 protein at 60 mg/kg, po first dose administered at 6 hrs and second dose 3 hrs after first dose by Western blot; type: functional, organism-based; design: dose 60 mg/kg
Outline: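 Mice bearing A2780 xenografts given two oral doses of 60 mg/kg, the second 3 h after the first, over 6 h, or vehicle. Explanted tumors blotted for Mcm2 phospho-Ser40 and phospho-Ser53, with total MCM2 and tubulin as loading controls.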

[22] = Inhibition of Cdk1b
[23] = Inhibition of CK2
[24] = Inhibition of Cdk2E
[25] = target: Tyrosine-protein kinase ABL1 (Homo sapiens, UniProt P00519); assay: Inhibition of ABL
[26] = target: RAC-alpha serine/threonine-protein kinase (Homo sapiens, UniProt P31749); assay: Inhibition of AKT1
Chain of RAC-alpha serine/threonine-protein kinase (P31749 whole entry): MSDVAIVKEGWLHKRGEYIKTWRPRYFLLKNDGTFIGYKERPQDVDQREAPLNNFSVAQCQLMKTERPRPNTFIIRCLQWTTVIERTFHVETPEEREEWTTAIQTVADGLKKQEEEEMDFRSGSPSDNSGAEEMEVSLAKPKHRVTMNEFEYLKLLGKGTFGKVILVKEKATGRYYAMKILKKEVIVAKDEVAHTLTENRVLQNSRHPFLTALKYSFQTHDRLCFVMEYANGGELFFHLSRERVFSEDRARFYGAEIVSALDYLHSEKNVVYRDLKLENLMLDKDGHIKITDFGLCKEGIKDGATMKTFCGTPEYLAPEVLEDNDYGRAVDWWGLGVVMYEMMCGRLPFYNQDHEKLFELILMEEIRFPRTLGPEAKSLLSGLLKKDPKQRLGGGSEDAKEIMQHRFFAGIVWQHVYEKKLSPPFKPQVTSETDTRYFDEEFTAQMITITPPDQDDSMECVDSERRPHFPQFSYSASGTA

[27] = target: ALK tyrosine kinase receptor (Homo sapiens, UniProt Q9UM73); assay: Inhibition of ALK
Chain of ALK tyrosine kinase receptor (Q9UM73 whole entry): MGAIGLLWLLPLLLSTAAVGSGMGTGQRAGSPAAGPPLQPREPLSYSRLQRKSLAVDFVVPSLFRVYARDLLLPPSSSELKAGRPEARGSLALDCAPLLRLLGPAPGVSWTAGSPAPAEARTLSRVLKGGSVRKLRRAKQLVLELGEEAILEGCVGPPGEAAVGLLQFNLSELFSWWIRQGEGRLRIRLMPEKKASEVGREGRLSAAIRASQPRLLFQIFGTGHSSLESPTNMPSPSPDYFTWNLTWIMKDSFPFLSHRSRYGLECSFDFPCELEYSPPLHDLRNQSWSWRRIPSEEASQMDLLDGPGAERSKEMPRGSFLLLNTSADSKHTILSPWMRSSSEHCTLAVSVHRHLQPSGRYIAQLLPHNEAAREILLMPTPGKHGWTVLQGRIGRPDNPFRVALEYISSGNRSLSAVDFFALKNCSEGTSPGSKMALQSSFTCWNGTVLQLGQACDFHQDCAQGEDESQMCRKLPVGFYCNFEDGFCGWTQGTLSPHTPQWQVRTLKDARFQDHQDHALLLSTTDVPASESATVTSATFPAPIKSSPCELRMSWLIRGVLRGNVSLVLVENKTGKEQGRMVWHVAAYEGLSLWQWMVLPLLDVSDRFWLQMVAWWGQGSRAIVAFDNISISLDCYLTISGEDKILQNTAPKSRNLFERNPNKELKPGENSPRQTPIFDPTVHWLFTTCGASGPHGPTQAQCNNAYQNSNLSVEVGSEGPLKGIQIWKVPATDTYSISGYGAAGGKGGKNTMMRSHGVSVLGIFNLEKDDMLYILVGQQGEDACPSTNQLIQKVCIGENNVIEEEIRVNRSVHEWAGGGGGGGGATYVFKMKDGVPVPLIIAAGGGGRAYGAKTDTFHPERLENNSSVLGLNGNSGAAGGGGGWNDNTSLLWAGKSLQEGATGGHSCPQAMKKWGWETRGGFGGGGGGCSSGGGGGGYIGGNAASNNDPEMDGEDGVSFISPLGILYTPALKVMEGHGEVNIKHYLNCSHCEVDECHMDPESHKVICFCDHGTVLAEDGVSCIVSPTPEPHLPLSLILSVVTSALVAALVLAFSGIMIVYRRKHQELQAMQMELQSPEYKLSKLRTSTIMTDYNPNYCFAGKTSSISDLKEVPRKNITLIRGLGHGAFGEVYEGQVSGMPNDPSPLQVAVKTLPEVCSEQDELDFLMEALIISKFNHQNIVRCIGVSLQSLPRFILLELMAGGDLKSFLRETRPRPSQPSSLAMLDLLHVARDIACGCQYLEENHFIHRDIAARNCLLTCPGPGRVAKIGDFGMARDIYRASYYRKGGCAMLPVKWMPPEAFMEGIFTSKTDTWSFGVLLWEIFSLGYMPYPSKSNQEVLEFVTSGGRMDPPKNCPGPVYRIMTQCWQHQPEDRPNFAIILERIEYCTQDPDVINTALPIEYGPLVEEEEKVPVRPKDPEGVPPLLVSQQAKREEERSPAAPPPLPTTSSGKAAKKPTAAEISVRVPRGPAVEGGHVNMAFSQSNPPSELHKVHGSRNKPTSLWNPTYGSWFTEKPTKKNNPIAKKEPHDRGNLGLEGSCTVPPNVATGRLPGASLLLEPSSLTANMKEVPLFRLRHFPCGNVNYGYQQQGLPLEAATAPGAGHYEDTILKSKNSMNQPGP

Aurora kinase A = Aurora kinase A (Homo sapiens, UniProt O14965); assay: Inhibition of AUR2
Chain of Aurora kinase A (O14965 whole entry): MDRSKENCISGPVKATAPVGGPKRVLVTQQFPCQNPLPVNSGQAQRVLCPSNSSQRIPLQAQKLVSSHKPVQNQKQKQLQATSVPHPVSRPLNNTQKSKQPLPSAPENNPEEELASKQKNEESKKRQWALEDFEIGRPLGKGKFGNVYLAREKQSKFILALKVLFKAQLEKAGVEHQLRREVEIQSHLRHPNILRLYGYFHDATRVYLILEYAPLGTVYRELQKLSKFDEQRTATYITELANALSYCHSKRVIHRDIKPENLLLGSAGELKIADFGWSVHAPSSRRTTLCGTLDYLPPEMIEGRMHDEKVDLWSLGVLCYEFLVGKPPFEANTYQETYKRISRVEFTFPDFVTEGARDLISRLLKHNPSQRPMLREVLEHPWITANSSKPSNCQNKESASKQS

[28] = target: Serine/threonine-protein kinase PLK1 (Homo sapiens, UniProt P53350)
[29] = Half life in Wistar rat at 20 mg/kg, po administered as single dose; conditions: in vivo
Rattus norvegicus [30] = assay: AUC (0 to infinity) in Wistar rat at 20 mg/kg, po administered as single dose; conditions: in vivo

SMILES: Nc1nccc(-c2cc3c([nH]2)[C@@H](CCF)CNC3=O)n1
- IC50 [1]: > 4000 nM
- IC50 [2]: > 4000 nM
- IC50 [3]: > 4000 nM
- IC50 [4]: > 4000 nM
- IC50 [5]: > 4000 nM
- IC50 [6]: > 4000 nM
- remaining at 1 h [7]: 95%
- Tmax [8]: 0.5 h
- half-life [9]: 1 h
- IC50 [10]: 2 nM
- IC50 (A2780): 500 nM
- half-life [11]: 1.3 h
- Cmax [12]: 8.9 µM
- Vd [13]: 2.1 L/kg
- half-life [14]: 1.2 h
- IC50 (MCF7): 1100 nM
- Activity (HeLa [15]): 28%
- Activity (HeLa [16]): 16%
- Activity (HeLa [17]): Active
- Activity (HeLa [18]): Active
- MED [19]: 0.6 µM
- Activity [20]: Active
- Activity (Rattus norvegicus [21]): 35 days
- Activity (Mus musculus): Active
- IC50 [22]: 30 nM
- IC50 [23]: 359 nM
- IC50 [24]: 670 nM
- IC50 [25]: > 4000 nM
- IC50 [26]: > 4000 nM
- IC50 [27]: > 4000 nM
- IC50 (Aurora kinase A): > 4000 nM
- IC50 [28]: 574 nM
- half-life [29]: 6.2 h
- AUC (Rattus norvegicus [30]): 18.9 µM·h
